Measurements published in ChEMBL document CHEMBL2331310 (Bioorg Med Chem Lett, 2013).
The source made the active and inactive calls. The calls are words filed in the database; no cut-off is given here.

Columns and labels:
[1] = Half life in 1 mM potassium phosphate buffer at pH 7.4 at 50 uM by spectrophotometric analysis; format: physicochemical
[2] = test system: L1210; test: Binding affinity to mouse L1210 cell DNA assessed as DNA cross-linking activity at 10 to 50 uM using H33258 dye by rapid DNA renaturation assay; format: cell-based
[3] = test system: DU-145; test: Cytotoxicity against human DU145 cells expressing AGT after 4 to 24 hrs by clonogenic assay in presence of 100 uM of AGT inhibitor O6-BG; format: functional, cell-based
In short: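 DU145 cells (42,000 AGT molecules/cell) were pretreated with 100 μM O6-BG for 2 h, then exposed to graded drug concentrations. Cytotoxicity was then assessed.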

[4] = test system: DU-145; test: Induction of AGT ablation in human DU145 cells assessed as [benzene-3H]-O6-benzylguanine binding at 80 uM after 2 hrs; format: functional
In short: (§1)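 DU145 human prostate carcinoma cells (about 42,000 AGT molecules/cell) were treated with 80 μM agent for 2 h or 4 h. Remaining AGT level was then measured relative to untreated cells.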

[5] = test system: DU-145; test: Cytotoxicity against human DU145 cells expressing AGT at 10 to 80 uM after 4 hrs by clonogenic assay; format: functional, cell-based
In short: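 DU145 human prostate carcinoma cells, which naturally express about 42,000 AGT molecules/cell, were exposed to graded drug concentrations for 4 h or 24 h. Cytotoxicity was expressed as LC50.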

[6] = test system: DU-145; test: Induction of AGT ablation in human DU145 cells assessed as [benzene-3H]-O6-benzylguanine binding at 80 uM after 4 hrs; format: functional; in short: as §1
[7] = test system: DU-145; test: Cytotoxicity against human DU145 cells expressing AGT after 4 to 24 hrs by clonogenic assay; format: functional; conditions: read-out: LC50 (the source's name)
In short: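 Human prostate carcinoma cells with natural AGT expression (42,000 molecules/cell) were exposed to graded concentrations for 4 h or 24 h. LC50 was read from cytotoxicity curves.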

[8] = test system: DU-145; test: Ratio of laromustine IC50 for compound IC50 for human DU145 cells expressing AGT; format: functional
[9] = test system: EMT6; test: Cytotoxicity against mouse AGT negative EMT6 cells under aerobic conditions after 4 to 24 hrs by clonogenic assay; format: functional, cell-based; conditions: for CC50: read-out: LC50 (the source's name)
In short: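 Murine mammary carcinoma cells lacking AGT expression were exposed to graded concentrations for short (4 h) or long (24 h) periods. LC50 was taken from cytotoxicity curves.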

[10] = test system: EMT6; test: Ratio of laromustine IC50 for compound IC50 for mouse AGT negative EMT6 cells; format: functional

Structure (SMILES)	half-life at 50 µM [1]	Activity [2]	Activity [3]	Activity [4]	Activity [5]	Activity [6]	CC50 [7]	Ratio IC50 [8]	CC50 [9]	Ratio IC50 [10]	IC50 [9]
CN(N(C(=O)N(CCCl)N=O)S(C)(=O)=O)S(C)(=O)=O	13.4 min	Active	Active	Active	Active	Active	–	–	–	–	–
CN(N=O)C(=O)N(N(CCCl)S(C)(=O)=O)S(C)(=O)=O	10 min	Active	Active	>80%	Active	>90%	6.3 µM	>12	0.7 µM	12	–
CNC(=O)N(N(CCCl)S(C)(=O)=O)S(C)(=O)=O [LAROMUSTINE]	–	Active	Active	–	Active	–	> 80 µM	–	8.3 µM	–	–
CN(NS(C)(=O)=O)S(C)(=O)=O	–	–	–	–	–	–	1600 µM	–	–	–	3000 µM
CS(=O)(=O)NN(CCCl)S(C)(=O)=O [VPN-4090CE]	0.55 min	Active	–	–	–	–	–	–	–	–	–
